How the values were obtained:
[1] = tested on: Erk-MAP kinase in Grb2-/- mESCs; assay: Erk-MAP kinase activation; type: cell-based, mouse; conditions: SU5402 10 μM
Method in brief: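 Grb2-/- mouse ES cells (line described previously) were transfected with Lipofectamine LTX. Constructs were WT or chimeric Grb2 in pCAGGS, driven by a β-actin promoter. Cells were selected with puromycin for 48 h before analysis.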

Grb2-/- mESCs = assay: mESC priming; type: cell-based, mouse; conditions: Grb2-/- mESCs expressing the construct; Nanog/Dnmt3b expression signature
Method in brief: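 Grb2-/- mESCs were transfected (Lipofectamine LTX) with WT or chimeric Grb2 in pCAGGS under a β-actin promoter, then puromycin-selected for 48 h before analysis. Dnmt3b levels were quantified as mean ± standard deviation (n=3). Regular colonies were also immunostained for Nanog and Dnmt3b.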

Ptpn11 = molecular target: T1, Ptpn11 (Mus musculus, UniProt P35235); assay: FLAG IP of FLAG-tagged Grb2 constructs compared with Ptpn11 level in cell lysate; type: cell-based; conditions: Ptpn11 in FLAG IP versus cell lysate, mESCs; data not shown
T1 sequence (P35235 1-593): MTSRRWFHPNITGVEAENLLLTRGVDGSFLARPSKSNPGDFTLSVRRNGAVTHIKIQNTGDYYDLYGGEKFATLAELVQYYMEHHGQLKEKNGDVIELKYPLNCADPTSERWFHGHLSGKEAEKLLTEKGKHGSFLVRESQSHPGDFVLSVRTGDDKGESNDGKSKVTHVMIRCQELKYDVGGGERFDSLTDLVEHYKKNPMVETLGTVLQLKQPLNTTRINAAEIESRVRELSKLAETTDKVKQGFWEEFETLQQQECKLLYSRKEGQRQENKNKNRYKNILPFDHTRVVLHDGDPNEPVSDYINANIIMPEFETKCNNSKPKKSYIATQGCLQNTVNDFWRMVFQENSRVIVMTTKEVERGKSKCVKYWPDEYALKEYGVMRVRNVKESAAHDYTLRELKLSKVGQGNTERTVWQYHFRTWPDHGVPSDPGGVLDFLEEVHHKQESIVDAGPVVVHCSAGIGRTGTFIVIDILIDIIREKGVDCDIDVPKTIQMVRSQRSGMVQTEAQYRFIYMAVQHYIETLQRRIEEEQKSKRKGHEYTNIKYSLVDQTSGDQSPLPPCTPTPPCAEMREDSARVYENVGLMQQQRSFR

Molecule	effect on activation of Erk-MAP kinase by chGrb2(Ptpn11_pY580) or WT Grb2 [1]	restoration of mESC priming (Grb2-/- mESCs)	Ptpn11 in the cell engaged (Ptpn11)
Cc1c[nH]c(/C=C2\C(=O)Nc3ccccc32)c1CCC(=O)O [SU5402]	blocked	–	–
WT Grb2: vector-derived FLAG-tagged wild-type Grb2 adaptor protein	–	reestablished	approximately 20%
